The text below walks through data of ChEMBL document CHEMBL4177542, “A New Combination of a Pleuromutilin Derivative and Doxycycline for Treatment of Multidrug-Resistant Acinetobacter baumannii” (J Med Chem, 2017).

The MIC is the lowest concentration found to suppress growth. For orientation: ED50 means the dose that gives a 50% effect, or the effect in half of the subjects. Usually IC50 stands for the concentration that inhibits the measured activity by half.

In brackets after ≈: the same amount, converted by molar mass.

Series [1] has as its system Acinetobacter baumannii. In words: Growth inhibition of Acinetobacter baumannii ATCC 19606 after 48 hrs by resazurin dye based microdilution method. It counts as functional. The procedure, abridged: (§1)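 A. baumannii ATCC 19606 grown in tryptic soy broth, 37 °C with shaking, to mid-log (OD 0.5). Cultures treated with serial dilutions of inhibitor (DMSO stock 1 mg/100 μL), 48 h at 37 °C. Resazurin then added, 1 h at 37 °C with shaking. MIC is the lowest concentration staying blue; MBC is blue retained over 4 h, with CFU plating if needed (99.9% kill).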
(In general: The colour change of resazurin is a common sign of viable cells or microbes.)

For series [2], the system named is Acinetobacter baumannii. In words: Bactericidal activity against Acinetobacter baumannii ATCC 19606 after 48 hrs by resazurin dye based microdilution method. Format: functional. Conditions: for MBC: ATCC 19606 = CIP 70.34 = JCM 6841, 48 h, read-out: MBC99.9. Put shortly: as §1
The subject of series [3] is Acinetobacter baumannii. In words: Growth inhibition of multidrug-resistant Acinetobacter baumannii ATCC BAA 18002 after 48 hrs by resazurin dye based broth microdilution method. It counts as functional. The procedure, abridged:
(§2)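 Broth microdilution in tryptic soy broth. Mid-log cultures (OD600 0.5) treated with serial dilutions from a DMSO stock (1 mg per 100 μL) for 48 h at 37 °C. Resazurin (stock 0.02%) then added for 1 h at 37 °C. MIC is the lowest concentration staying blue; MBC is blue retained over 4 h (99.9% kill), with CFU plating when needed.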

The test system of series [4] is Klebsiella pneumoniae. Nature of the series: Growth inhibition of Klebsiella pneumoniae ATCC 8047 after 48 hrs by resazurin dye based microdilution method. It counts as functional. As to conditions: ATCC 8047, 48 h. The procedure, abridged:
as §2

Series [5] deals with Klebsiella pneumoniae. In words: Bactericidal activity against Klebsiella pneumoniae ATCC 8047 after 48 hrs by resazurin dye based microdilution method. Format: functional. Conditions: ATCC 8047, 48 h, read-out: MBC99.9. Put shortly: as §2
Series [6] has as its system Escherichia coli. Nature of the series: Growth inhibition of Escherichia coli ATCC 10798 after 48 hrs by resazurin dye based microdilution method. Format: functional. Conditions: ATCC 10798, 48 h. The procedure, abridged:
as §2

Series [7] has as its system Escherichia coli. Nature of the series: Bactericidal activity against Escherichia coli ATCC 10798 after 48 hrs by resazurin dye based microdilution method. It counts as functional. As to conditions: ATCC 10798, 48 h, read-out: MBC99.9. The procedure, abridged: as §2
The subject of series [8] is Pseudomonas aeruginosa. In words: Growth inhibition of Pseudomonas aeruginosa ATCC 27853 after 48 hrs by resazurin dye based microdilution method. Format: functional. Conditions: ATCC 27853, 48 h. The procedure, abridged: as §2
In series [9] the test system is Pseudomonas aeruginosa. In words: Bactericidal activity against Pseudomonas aeruginosa ATCC 27853 after 48 hrs by resazurin dye based microdilution method. Format: functional. As to conditions: ATCC 27853, 48 h, read-out: MBC99.9. Put shortly:
as §2

Series [10] deals with Staphylococcus aureus. Nature of the series: Growth inhibition of Staphylococcus aureus ATCC 25923 after 48 hrs by resazurin dye based microdilution method. It counts as functional. As to conditions: ATCC 25923, 48 h. The procedure, abridged: as §2
The test system of series [11] is Staphylococcus aureus. Nature of the series: Bactericidal activity against Staphylococcus aureus ATCC 25923 after 48 hrs by resazurin dye based microdilution method. Format: functional. Conditions: ATCC 25923, 48 h, read-out: MBC99.9. Put shortly: as §2
The test system of series [12] is Acinetobacter baumannii. In words: Synergistic antibacterial activity against Acinetobacter baumannii ATCC 19606 infected in C57BL/6 mouse assessed as increase in survival rate at compound to doxycycline ratio of 35:1 administered ip as single dose measured for 5 days. It counts as functional. Conditions: ATCC 19606 = CIP 70.34 = JCM 6841, ip, 120 h. The procedure, abridged: (§3)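 C57BL/6 mice (n = 5 per group; 4 untreated controls) infected intraperitoneally with A. baumannii ATCC19606 grown at 37 °C and collected by centrifugation, at a dose giving 75% death. Single intraperitoneal dose (2 to 60 mg/kg) given 1 h after infection. Mice monitored for 5 days, with death as the end point; survival rate recorded.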

Series [13] concerns Vero. Nature of the series: Cytotoxicity against African green monkey Vero cells after 72 hrs by MTT assay. It counts as cell-based, Chlorocebus sabaeus. The procedure, abridged:
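Vero (ATCC CCL-81) cells in Eagle's MEM with 10% FBS and penicillin-streptomycin, in 96-well plates. Serial dilutions from 0.78 to 200 μg/mL. Tunicamycin, colistin or tobramycin as controls on each plate. Viability by MTT, giving IC50.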
Background: Tetrazolium assays rely on reduction of a dye to a coloured formazan, in cell work by metabolically active cells.

Series [14] has as its system Acinetobacter baumannii. Nature of the series: Bactericidal activity against multidrug-resistant Acinetobacter baumannii ATCC BAA 18002 after 48 hrs by resazurin dye based broth microdilution method. It counts as functional. As to conditions: for MBC: read-out: MBC99.9. Put shortly: as §2
The test system of series [15] is Acinetobacter baumannii. In words: Antibacterial activity against Acinetobacter baumannii ATCC 19606 infected in C57BL/6 mouse assessed as survival rate at 6 mg/kg, ip administered as single dose measured for 5 days (reference value: <20%). Format: functional. Conditions: ATCC 19606 = CIP 70.34 = JCM 6841, ip, 120 h. Put shortly:
as §3

Series [16] concerns Acinetobacter baumannii. In words: Potentiation of doxycycline-induced antimicrobial activity against Acinetobacter baumannii ATCC 19606 at 0.78 ug/ml in presence of 0.025 ug/ml doxycycline by microdilution broth checkerboard method. It counts as functional, ATCC 19606 = CIP 70.34 = JCM 6841. The procedure, abridged: (§4)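 A. baumannii ATCC 19606 in a broth microdilution checkerboard with doxycycline, 96 concentration combinations. ΣFIC = C_A/MIC_A + C_B/MIC_B, taken for wells at the growth/no-growth interface; ΣFIC <0.5 counts as synergy.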
In general terms: In broth dilution the organism is exposed to a series of concentrations in liquid medium.

Series [17] concerns Acinetobacter baumannii. Nature of the series: Potentiation of doxycycline-induced antimicrobial activity against Acinetobacter baumannii ATCC 19606 at 1.56 ug/ml in presence of 0.05 ug/ml doxycycline by microdilution broth checkerboard method. It counts as functional, ATCC 19606 = CIP 70.34 = JCM 6841. Put shortly: as §4
A short description of series [18]: Half life in Sprague-Dawley rat liver microsomes at 500 ng/ml by LC/MS analysis. It counts as ADME, microsome. Put shortly:
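Pooled Sprague-Dawley rat liver microsomes at 1 mg/mL protein in 100 mM phosphate, pH 7.4. Compound at 500 ng/mL final; verapamil as positive control. Pre-equilibrated 5 min at 37 °C, then 1 mM NADPH added. Triplicate samples at 0, 5, 10, 20, 30, 45 and 60 min, quenched in 4 volumes of cold methanol, analysed by LC-MS.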

Series [19] in a line: Solubility of the compound in water at 10 mg after 24 hrs by HPLC based shake flask method. Format: physicochemical.
Setting [20] is: ATCC 19606 = CIP 70.34 = JCM 6841, 48 h.
[21] abbreviates: Chlorocebus sabaeus, Vero, 72 h, read-out: IC50.
Setting [22] is: ATCC 19606 = CIP 70.34 = JCM 6841.

`C[C@H]1c2cccc(O)c2C(=O)C2=C(O)[C@]3(O)C(=O)C(C(N)=O)=C(O)[C@@H](N(C)C)[C@@H]3[C@@H](O)[C@@H]21.O` [DOXYCYCLINE]: the MIC is 0.3 µg/mL in series [1] (setting [20]); over 25 µg/mL in series [3] (ATCC BAA 18002, 48 h); 0.25 µg/mL in series [4]; 3.13 µg/mL in series [6]; 12.5 µg/mL in [8]; 3.13 µg/mL in series [10]. Moreover, the MBC in [2] turned out to be 0.4 µg/mL; in [5], 0.78 µg/mL; in series [7] it was 6.25 µg/mL; in series [9] it was 25 µg/mL; in series [11], 12.5 µg/mL. Also, the ED50 in series [12] was under 2 mg/kg.
For COLISTIN [listing 1 of 2 here], in series [13] (vero), the IC50 was over 200 µg/mL.
Regarding `C=C[C@]1(C)C[C@@H](OC(=O)CSC(C)(C)CNC(=O)[C@H](NC(=O)CN)C(C)C)[C@]2(C)[C@H](C)CC[C@]3(CC[C@@H](O)[C@H]32)[C@@H](C)[C@@H]1O`, the MIC in series [1] (setting [20]) amounted to 3.13 µg/mL (≈ 5.02 µM); in series [3] (ATCC BAA 18002, 48 h) it was 3.13 µg/mL (≈ 5.02 µM). For the same molecule, the MBC in series [14] is over 12.5 µg/mL.
On to `NC[C@H]1O[C@H](O[C@H]2[C@H](O)[C@@H](O[C@H]3O[C@H](CO)[C@@H](O)[C@H](N)[C@H]3O)[C@H](N)C[C@@H]2N)[C@H](N)C[C@@H]1O` [TOBRAMYCIN], for which the MIC was 6.25 µg/mL (≈ 13.4 µM) in [1] (setting [20]) and over 25 µg/mL in series [3] (ATCC BAA 18002, 48 h). The figures for the MBC in series [14] and in [2] were over 25 µg/mL and 12.5 µg/mL (≈ 26.7 µM), respectively. Further, in [13] (setting [21]), the IC50 is over 200 µg/mL. The survival at 6 mg/kg in [15] is 100%.
Take `CCCCCCCCCCCCC/C=C/C(=O)N[C@H]1[C@H](O[C@H]2O[C@H](CO)[C@@H](O)[C@H](O)[C@H]2NC(C)=O)O[C@H](CC(O)[C@H]2O[C@@H](n3ccc(=O)[nH]c3=O)[C@H](O)[C@@H]2O)[C@H](O)[C@@H]1O` (stereo partly drawn): in [13] (setting [21]), the IC50 was 0.2 µg/mL (≈ 0.237 µM).
With COLISTIN [listing 2 of 2 here], the figures for the MIC in series [1] (setting [22]) and in [3] were 3.13 µg/mL and over 12.5 µg/mL, respectively. Besides, the MBC99.9 was 25 µg/mL in [14] and 6.25 µg/mL in series [2] (setting [22]).
As for `C=C[C@]1(C)C[C@@H](OC(=O)CSC(C)(C)CNC(=O)[C@H](NCCN)C(C)C)[C@]2(C)[C@H](C)CC[C@]3(CC[C@@H](O)[C@H]32)[C@@H](C)[C@@H]1O`, the MBC in series [14] was over 12.5 µg/mL. The molecule also gave an MIC in [3] (ATCC BAA 18002, 48 h) of 3.15 µg/mL (≈ 5.16 µM).
In the case of `C=C[C@]1(C)C[C@@H](OC(=O)CSC(C)(C)CNC(=O)[C@H](N)C(C)C)[C@]2(C)[C@H](C)CC[C@]3(CCC(=O)[C@H]32)[C@@H](C)[C@@H]1O` [VALNEMULIN], the MIC is 3.13 µg/mL (≈ 5.54 µM) in [1] (setting [20]) and 6.25 µg/mL (≈ 11.1 µM) in [3] (ATCC BAA 18002, 48 h). The values for the MBC in series [14] and in series [2] were 25 µg/mL (≈ 44.3 µM) and 12.5 µg/mL (≈ 22.1 µM), respectively. For the same molecule, the “fractional inhibitory concentration index (FICI)” value in series [16] and in series [17] was 0.375 throughout. In series [18], this molecule registered a t1/2 of 34.8 s. For the same molecule, the IC50 in series [13] (setting [21]) was 14.9 µg/mL (≈ 26.4 µM). Besides, the solubility result in series [19] was “Soluble”.
